Test results published in ChEMBL document CHEMBL3804770 (J Med Chem, 2016).
Active and inactive are the calls of the source. No cut-off for these calls is given here.

Legend:
[1] = Photocytotoxicity against human SKOV3 cells assessed as cell viability incubated for 24 hrs under dark conditions followed by 5.6 mW/cm2 of laser illumination for 30 mins measured after 72 hrs by MTT assay; type: functional, cell-based; settings: SK-OV-3
Method in brief: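 SKOV-3 cells (5000/well) dosed from 2 mM DMSO stocks diluted in medium; after 24 h dark incubation, plates illuminated uncovered on orbital shaker with 690 nm diode laser, 5.6 mW/cm² for 30 min (10 J/cm²). Incubated a further 72 h, then MTT read at 570 nm with 650 nm background; viability as percentage of untreated controls.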

Tubulin (Sus scrofa) [2] = biological target: T1, Tubulin (Sus scrofa) (UniProt P02554+P02550); experiment: Induction of porcine brain tubulin polymerization at 30 uM measured every 2 mins for 1 hr by fluorescence analysis in presence of GTP
T1 sequence (P02550 whole entry, looked up): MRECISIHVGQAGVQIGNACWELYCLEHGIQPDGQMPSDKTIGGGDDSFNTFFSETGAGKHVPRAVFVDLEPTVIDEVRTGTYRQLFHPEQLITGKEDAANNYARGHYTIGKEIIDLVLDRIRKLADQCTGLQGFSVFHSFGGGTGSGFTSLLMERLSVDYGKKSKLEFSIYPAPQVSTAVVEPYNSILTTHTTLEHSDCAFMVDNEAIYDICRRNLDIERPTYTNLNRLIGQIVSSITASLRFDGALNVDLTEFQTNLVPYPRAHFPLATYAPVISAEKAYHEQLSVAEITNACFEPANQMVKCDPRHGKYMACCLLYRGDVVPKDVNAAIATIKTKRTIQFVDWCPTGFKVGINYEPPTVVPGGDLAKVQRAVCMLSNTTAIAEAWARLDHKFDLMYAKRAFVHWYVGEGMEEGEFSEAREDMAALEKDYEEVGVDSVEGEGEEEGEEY
T1 sequence (P02554 whole entry, looked up): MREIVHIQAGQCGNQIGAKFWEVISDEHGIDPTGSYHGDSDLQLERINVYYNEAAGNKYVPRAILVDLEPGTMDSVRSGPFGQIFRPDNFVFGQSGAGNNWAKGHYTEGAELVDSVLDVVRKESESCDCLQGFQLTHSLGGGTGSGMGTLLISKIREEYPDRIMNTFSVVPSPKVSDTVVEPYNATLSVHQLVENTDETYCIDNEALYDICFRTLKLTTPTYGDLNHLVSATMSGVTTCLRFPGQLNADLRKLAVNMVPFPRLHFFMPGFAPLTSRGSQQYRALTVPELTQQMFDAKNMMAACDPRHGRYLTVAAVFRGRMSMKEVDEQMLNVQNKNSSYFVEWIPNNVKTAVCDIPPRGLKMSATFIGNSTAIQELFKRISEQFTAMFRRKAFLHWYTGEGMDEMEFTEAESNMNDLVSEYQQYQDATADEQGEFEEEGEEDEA
Method in brief: (§1)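 Fluorescence-based tubulin polymerization kit. Compound in DMSO diluted with water, then combined with tubulin and GTP in buffer at 37 °C. Fluorescence (excitation 360 nm, emission 450 nm) read every 2 min for 1 h.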

Tubulin (Sus scrofa) [3] = biological target: T1, Tubulin (Sus scrofa); experiment: Induction of porcine brain tubulin polymerization at 1.5 uM irradiated with 5.6 mW/cm2 of far-red light for 30 mins measured every 2 mins for 1 hr by fluorescence analysis
[4] = Retention time of the compound at 10 uM by HPLC analysis; type: physicochemical
Method in brief: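 Complete medium containing 10 µM compound held at 37 °C in the dark. Samples were extracted into dichloromethane, dried, and taken up in 5% DMSO in ACN. Isocratic HPLC with 90% ACN/10% 10 mM ammonium acetate at 0.5 mL/min; detection by diode array at 675 nm.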

[5] = Drug degradation in complete medium at 10 uM after 96 hrs by HPLC analysis under dark conditions
[6] = Dark cytotoxicity against human SKOV3 cells assessed as cell viability after 72 hrs by MTT assay; type: cell-based; settings: SK-OV-3, 72 h
Method in brief: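 SKOV-3 cells seeded at 5000/well, incubated 24 h, then treated from 2 mM DMSO stocks diluted in medium to final concentrations; kept in the dark 72 h. MTT ([…]) added, formazan dissolved in DMSO, absorbance 570 nm minus 650 nm background; viability as percentage of untreated wells.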

[7] = nOctanol-phosphate buffer partition coefficient, log D of the compound at pH 7.4 incubated for 3 hrs in dark condition by fluorimeter; type: physicochemical; settings: octanol/water, pH 7.4, 3 h
[8] = Drug uptake in nucleus of human SKOV3 cells at 0.5 uM after 23 hrs by tubulin tracker green fluorescent dye based confocal microscopy; type: ADME, cell-based; settings: sk-ov-3, 23 h
Method in brief: (§2)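 SKOV-3 cells grown in α-MEM with 10% bovine growth serum, 2 mM L-glutamine, penicillin/streptomycin and fungizone were seeded on coverslips, cultured 24 h, then exposed to prodrug at 500 nM for 24 h under minimal light. Tubulin tracker green, 1 µM final in HBSS, added 45-60 min at 37 °C, then washed. Confocal imaging: tracker excitation 488 nm/emission 500-550 nm, prodrug excitation 633 nm/emission 650-800 nm, three random fields per treatment.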

[9] = Drug degradation […] at 10 uM after 24 hrs by HPLC analysis under dark conditions; type: physicochemical; settings: read-out: Drug degradation
Method in brief: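 10 μM solution in complete cell culture medium, made from DMSO stock, kept at 37 °C in the dark. Aliquots taken at 0, 2, 24, 48, 96 and 168 h, extracted with dichloromethane, reconstituted in 5% DMSO in ACN. Analysed by isocratic HPLC (90% ACN/10% 10 mM ammonium acetate, 0.5 mL/min); remaining percentage versus t = 0, three experiments.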

Tubulin (Sus scrofa) [10] = biological target: T1, Tubulin (Sus scrofa); experiment: Induction of porcine brain tubulin polymerization at 3 uM after 40 mins by fluorescence analysis in presence of GTP; method in brief: as §1
[11] = Ratio of compound IC50 to PTX IC50 for dark cytotoxicity against human SKOV3 cells; type: cell-based, SK-OV-3; settings: read-out: Ratio IC50
[12] = Ratio of photocytotoxic IC50 for human SKOV3 cells measured after drug wash out to photocytotoxic IC50 for human SKOV3 cells measured before drug wash out; type: functional, SK-OV-3
[13] = Drug uptake in cytosol of human SKOV3 cells at 0.5 uM after 23 hrs by tubulin tracker green fluorescent dye based confocal microscopy; type: ADME, cell-based, SK-OV-3; method in brief: as §2
[14] = Photocytotoxicity against human SKOV3 cells assessed as cell viability incubated for 24 hrs under dark conditions followed by 5.6 mW/cm2 of laser illumination for 30 mins measured 72 hrs post drug wash out by MTT assay; type: functional, cell-based; settings: SK-OV-3
Method in brief: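 SKOV-3 cells (5000/well) held 24 h in the dark with drug, illuminated at 690 nm, 5.6 mW/cm², 30 min (10 J/cm²). Medium then replaced with fresh medium to remove released material, followed by 72 h incubation and MTT readout (570 nm, 650 nm background), viability relative to untreated wells.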

[15] = Retention time of the compound in DMSO treated with (Pc-(L-PTX)2) by mass spectroscopy/HPLC analysis; type: physicochemical

Row | Retention_time [15] [min] | Compound | IC50 [1] [nM] | Activity (Tubulin (Sus scrofa) [2]) | Activity (Tubulin (Sus scrofa) [3]) | Retention_time [4] [min] | degraded at 96 h, 10 µM [5] [%] | IC50 [6] [nM] | logD [7] | Drug uptake [8] | degraded at 24 h, 10 µM [9] [%] | Activity (Tubulin (Sus scrofa) [10]) | selectivity ratio [11] | Ratio IC50 [12] | Drug uptake [13] | IC50 [14] [nM]
1 |  | CC(=O)O[C@H]1C(=O)[C@@]2(C)[C@H](O)C[C@@H]3OC[C@]3(OC(C)=O)[C@@H]2[C@@H](OC(=O)c2ccccc2)[C@]2(O)C[C@@H](OC(=O)[C@@H](OC(=O)CCC(=O)N3CCN(CCO[Si]4(OCCN5CCN(C(=O)CCC(=O)O[C@@H](C(=O)O[C@@H]6C[C@@]7(O)[C@H](OC(=O)c8ccccc8)[C@H]8[C@@]9(OC(C)=O)CO[C@H]9C[C@@H](O)[C@]8(C)C(=O)[C@H](OC(C)=O)C(=C6C)C7(C)C)[C@H](NC(=O)c6ccccc6)c6ccccc6)CC5)n5c6c7ccccc7c5/N=C5N=C(/N=c7/c8ccccc8/c(n74)=N/C4=NC(=N\6)/c6ccccc64)c4ccccc4\5)CC3)[C@H](NC(=O)c3ccccc3)c3ccccc3)C(C)=C1C2(C)C (some centres undefined) | 24 | inactive | inactive | 21 | 14 | 1280 | > 3.1 | Not Active | 4 | inactive | 270 | 2 | Active | 53
2 |  | CC(=O)O[C@H]1C(=O)[C@@]2(C)[C@H]([C@H](OC(=O)c3ccccc3)[C@]3(O)C[C@H](OC(=O)[C@H](OC(=O)/C=C/N4CCN(CCO[Si]5(OCCN6CCN(/C=C/C(=O)O[C@@H](C(=O)O[C@H]7C[C@@]8(O)[C@@H](OC(=O)c9ccccc9)[C@@H]9[C@]%10(OC(C)=O)CO[C@@H]%10C[C@H](O)[C@@]9(C)C(=O)[C@H](OC(C)=O)C(=C7C)C8(C)C)[C@@H](NC(=O)c7ccccc7)c7ccccc7)CC6)n6c7c8ccccc8c6/N=C6N=C(/N=c8/c9ccccc9/c(n85)=N/C5=NC(=N\7)/c7ccccc75)c5ccccc5\6)CC4)[C@@H](NC(=O)c4ccccc4)c4ccccc4)C(C)=C1C3(C)C)[C@]1(OC(C)=O)CO[C@@H]1C[C@@H]2O | 3.9 | inactive | Active | 32 | < 7 | 910 | > 3.1 | Not Active |  | inactive | 190 | 23 | Active | 89
3 | 11 | CC(=O)O[C@H]1C(=O)[C@@]2(C)[C@H]([C@H](OC(=O)c3ccccc3)[C@]3(O)C[C@H](OC(=O)[C@H](O)[C@@H](NC(=O)c4ccccc4)c4ccccc4)C(C)=C1C3(C)C)[C@]1(OC(C)=O)CO[C@@H]1C[C@@H]2O [PACLITAXEL] |  |  |  |  |  | 4.7 |  |  |  |  |  |  |  | 
